For data set [1] the following is noted: n-octanol versus water; cited from earlier work.
For data set [2] the following is noted: transplant recipient group with a high BMI; cited from earlier work.
Data set [3] is described as follows: Pharmacokinetic profile of tacrolimus. The class given is in vivo, human. The note with it: dose-adjusted whole-blood concentrations; P=0.024 and 0.031. The procedure, abridged:
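Stable Korean kidney recipients (n=18; ≥20 y, ≥6 months post-transplant, creatinine <2.0 mg/dL) on steroid/mycophenolate/tacrolimus, trough-targeted 5–10 ng/mL. Fasting; whole blood drawn pre-morning dose (C0) and at 1–4 h post-dose; mass spectrometry. AUC0–4 by linear trapezoidal rule; values dose-adjusted. Lean/fat mass by bioelectrical impedance; groups split at median, compared by Mann-Whitney U (P<0.05).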

Consider one compound from article PMC4716096 (Kidney Research and Clinical Practice, 2012).

On to `C=CC[C@@H]1/C=C(\C)C[C@H](C)C[C@H](OC)[C@H]2O[C@@](O)(C(=O)C(=O)N3CCCC[C@H]3C(=O)O[C@H](/C(C)=C/[C@@H]3CC[C@@H](O)[C@H](OC)C3)[C@H](C)[C@@H](O)CC1=O)[C@H](C)C[C@@H]2OC` [tacrolimus], for which the “partition coefficient of tacrolimus in n-octanol relative to water” value in data set [1] was 1000 fold. Also, in data set [2], the tacrolimus levels entry was “higher than 15 ng/mL”. Moreover, the “C0 and C4 in the high-fat group compared with the low-fat group” value in data set [3] is given as “significantly elevated”.
